CHOP UPR activ – activators of apoptotic arm of unfolded protein response (CHOP) | CHO-CHOP luciferase reporter, UPR activation, luminescence; percent of tunicamycin response over DMSO baseline | activation, % at 10 µM | actives 0.34% (n = 330,000);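 active means at 10 µM dose, activation of 40% or more, normalized to positive control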;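 further: 100% = tunicamycin at 10 µg/mL and 0% = DMSO alone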
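System: CHO CHOP reporter cells. Amount: 500 cells per well. Buffer or medium: F12 medium, 10% FBS. Compound dosing: one dose, 10 µM in 0.5% DMSO. Incubation: 6 h compound exposure at 37 °C after overnight seeding. Technique: Steady-Glo luciferase luminescence. Benchmarks: tunicamycin and DMSO controls.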
aDG glyco up – alpha-DG glycosylation activation; activation, % at 10 µM; actives 0.22% (n = 360,000); Pro5-aDG cells, alpha-DG glycosylation AlphaScreen (IIH6); 0% Pro5, 100% B10-LARGE cell signal;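 active means activation of at least 8% versus controls, or a plate z-score of at least 8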;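 further: Pro5 are CHO cells carrying HIG-tagged alpha-DG that lacks glycosylation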
NR3A LBD binder – modulators (binders) of human NR3A ligand-binding domain | NR3A LBD differential scanning fluorimetry, Tm shift; 0% = protein alone, 100% = glycine-bound protein | Tm shift relative to glycine control, % at 25 µM | actives 2.5% (n = 340,000) | AID 1259313;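 active means melting temperature shift of at least 10% of the positive control shift, at one fixed dose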
CHOP inhibitor – inhibitors of CHOP induction in ER stress response. CHO-K1 CHOP-promoter luciferase, tunicamycin-induced, 15-18 h. inhibition, % at 10 µM. actives 3.8% (n = 220,000);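 active means compounds that reduced the stress-induced luciferase reporter signal by more than about 70% of percent inhibition, limit read from the data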;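 further: 0% = tunicamycin plus vehicle and 100% = wells without tunicamycin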
MPTP inh – permeability transition pore inhibition. isolated mouse mitochondria, Ca2+ swelling absorbance, 30 min. inhibition, % at 10 µM. actives 1.4% (n = 360,000). AID 602449;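 active means inhibition of 50% or more, scaled per plate between neutral and stimulator controls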;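 further: 0% = DMSO wells given calcium and 100% = 1 mM EGTA wells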
UPR XBP1 act – adaptive UPR (XBP1) activation | activation, % at 20 µM | AID 463104 | actives 0.33% (n = 330,000) | CHO-XBP1 luciferase reporter, IRE1-XBP1 UPR activation, luminescence; percent of tunicamycin response, DMSO as zero;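 active means versus positive control, 20 µM dose yields 30% or more activation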;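 further: 100% = tunicamycin at 10 µg/mL and 0% = DMSO only wells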
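Assay system: IRE1-XBP1 luciferase reporter CHO line. Input: 1000 cells/well. Buffer or medium: F12 with 10% serum. Doses: 20 µM, 1% DMSO. Times: overnight seeding at 37 °C, 6 h compound treatment at 37 °C. Technique: Steady-Glo luciferase glow luminescence, 10 min after reagent addition.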
XBP1 UPR conf – adaptive UPR (XBP1) activation, confirmed | shares compounds with UPR XBP1 act | CHO-XBP1 IRE1-XBP1 luciferase reporter, luminescence | actives 63% (n = 1,000) | activation, % at 20 µM;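 active means reporter signal at least 30% of the positive control's activation in two or more of four replicate wells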;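 further: plate controls were DMSO negative control for no effect and tunicamycin 10 µg/mL positive control for full effect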
Starred values were filed as active, the others as inactive; nt = no result shown. In the library only some 5.6% were active in any assay of this set; here they are far more common.

SMILES	CHOP UPR activ	aDG glyco up	NR3A LBD binder	CHOP inhibitor	MPTP inh	UPR XBP1 act	XBP1 UPR conf
CC1CCCC(NC(=O)CN(C)CC(=O)Nc2cccc(F)c2)C1C (stereo not given)	2	0	-1	nt	-1	-2	nt
CN(CC(=O)Nc1ccc(F)c(F)c1F)C(=O)CCN1C(=O)C2CCCCC2C1=O (stereo not given)	0	0	2	nt	-1	-3	nt
O=[N+]([O-])c1ccc(N/N=C/c2ccc(OCc3cccc4ccccc34)cc2)nc1	36	-1	28*	54	3	74*	34*
COc1ccc(N2CCN(Cc3nc(N)nc(Nc4ccc(C)c(Cl)c4)n3)CC2)cc1	0	0	-3	60	-5	33*	62*
COc1ccc(/C=N/Nc2nc(-c3cccnc3)nc3ccccc23)c(OC)c1	7	0	5	-1	4	37*	15
O=C1C2CCCN2C(=O)N1CCCCN1CCN(c2cccc(Cl)c2)CC1 (stereo not given)	3	1	-5	22	0	0	nt
COC(=O)C1C(O)=C(C=Nc2cccc3ccccc23)C(=O)CC1(C)C (stereo not given)	9	0	-4	52	4	121*	110*
COC(C[C@H]1O[C@H]1[C@H](O)[C@H](C)OCc1ccccc1)OC	2	0	0	-4	2	-1	nt
CCOC(=O)c1nnc(-c2ccc(C)cc2)nc1Oc1ccc(Cl)cc1Cl	31	0	-1	65	1	94*	124*
CCOC(=O)c1nnc(-c2ccc(C)cc2)nc1Oc1ccccc1Cl	9	0	-3	78*	-1	37*	49*
CCOC(=O)c1nnc(-c2ccc(C)cc2)nc1Sc1ccccc1Cl	25	0	0	54	-2	33*	48*
CC1CCCN(c2ccc(C(=O)NCc3cccs3)cn2)C1 (stereo not given)	5	1	1	8	1	38*	32*
CN1C(=O)/C(=N\OC(=O)c2cccc3ccccc23)c2ccccc21	6	0	-1	95*	1	43*	5
COc1ccc(Nc2ccc(OC)cc2)cc1	6	0	-16	-16	6	5	nt
CC1=C(C(=O)OCc2ccccc2)C(c2ccc([N+](=O)[O-])cc2)NC(=O)N1CCCC(=O)O (stereo not given)	1	0	-3	nt	-1	53*	-1
Cc1ccc(C(=O)N2CCN(S(=O)(=O)N3CCCCC3)CC2)cc1	1	0	0	nt	1	-2	nt
COc1ccccc1/C=N/NC(=O)c1ccc(NC(=O)c2cccc([N+](=O)[O-])c2)cc1	0	nt	nt	-16	nt	-4	nt
Cc1cc(C)c(/C=N/NC(=O)c2nnn(-c3nonc3N)c2CN2CCC(C)CC2)c(C)c1	2	0	7	nt	1	32*	6
N=c1n(CC(=O)c2ccc([N+](=O)[O-])cc2)c2ccccc2n1Cc1ccccc1	9	1	-1	75*	4	140*	24
C=CCn1c(-c2ccccc2)cc(SC)c(C#N)c1=O	0	0	-5	54	0	-2	nt
COC(=O)[C@@]1(C(C)C)N=C(c2cc(OC)c(OC)c(OC)c2)[C@]2(O1)C(=O)N(C)c1ccccc12	nt	0	nt	nt	0	nt	nt
O/N=C(\c1ccccc1)C(O)c1ccccc1 (stereo not given)	1	0	-1	nt	-2	0	nt
CCOC(=O)c1nnc(-c2ccc(C)cc2)nc1Sc1ccc(Cl)cc1	22	0	-1	64	0	47*	19
COc1ccccc1N(C)S(=O)(=O)c1ccc(C(=O)OCC(=O)N(C)c2ccccc2)cc1	1	0	-1	24	1	0	nt
CC(C)OC(=O)CSc1nc(-c2ccc(F)cc2)nc2ccc(F)cc12	-1	0	-3	1	-2	0	nt
SMILES	CHOP UPR activ	aDG glyco up	NR3A LBD binder	CHOP inhibitor	MPTP inh	UPR XBP1 act	XBP1 UPR conf
COc1ccc(CCNC(=S)NC2CCN(Cc3ccccc3)CC2)cc1	-1	1	-2	13	22	-3	nt
C/C(=N/Nc1cc(-c2ccccc2)nc(-c2ccccc2)n1)c1ccc(O)cc1	4	0	34*	75*	8	68*	57*
CC1C/C(=N/Nc2nc3ccccc3[nH]2)CC(C)(C)C1 (stereo not given)	3	1	-4	-32	4	34*	31*
Cc1ccc(NC2=C(Cl)C(=O)OC2OC(C)C)c(C)c1 (stereo not given)	2	0	1	15	-2	36*	0
Cc1cc(C)cc(C(=O)NC(CC(N)=O)c2ccc(N3CCN(C)CC3)c([N+](=O)[O-])c2)c1 (stereo not given)	0	0	-2	nt	-1	0	nt
Cc1ccc(S(=O)(=O)Cc2cc(F)c([N+](=O)[O-])cc2[N+](=O)[O-])cc1	10	0	-3	nt	0	33*	41*
COc1cccc2cc(C(=O)Nc3cc(C)cc(C)c3)/c(=N/NS(=O)(=O)c3ccccc3)oc12	1	0	-3	nt	0	240*	4
Cc1ccc(-c2[nH]ncc2C(=O)c2ccccc2C)c(O)c1	0	0	1	nt	0	1	nt
Cc1ccc2c(c1)c(N=NC(N)=S)c(O)n2Cc1ccccc1	9	1	-16	1	1	33*	41*
O=C(N/N=C/c1ccc(F)cc1)c1cc(-c2ccco2)nc2ccccc12	3	0	-4	31	0	-1	nt
Nc1nc(-c2cc(O)ccc2[N+](=O)[O-])cc(-c2ccccc2)c1[N+](=O)[O-]	36	0	11*	nt	1	311*	214*
Cn1nc(C(=O)OCC(=O)Nc2ccccc2[N+](=O)[O-])c2ccccc2c1=O	3	1	0	nt	0	0	nt
COc1cccc(C(=O)Oc2cc3c4c(c2)C(C)=CC(C)(C)N4C(=O)C3=O)c1	3	0	5	7	-4	50*	253*
CCOC(=O)CSc1nc(C)cc(C)c1C#N	2	0	-1	-1	5	0	nt

Screening results as filed in PubChem.
